Screening results: PubChem BioAssay, several laboratories
PPC-1+TRAIL kill = compounds killing PPC-1 cancer cells with TRAIL present, primary screen, TRAIL potentiator project, ATPLite luminescence, uHTS; AID 1443, 2008; PPC-1 cells + TRAIL, ATPLite viability luminescence; 220,000 tested, 0.41% active; cell killing (% activity), % at 4 µM or 5 µM;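 active means cell killing above 50% in the first pass at 4 µM, then a duplicate retest at 5 µM averaging 50% or more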;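 further: plate controls were cells with TRAIL plus DMSO for no effect and medium-only wells lacking cells for full effect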
STAT1 inh = STAT1 signaling inhibitors, primary screen, cell-based, HTS, luciferase reporter; 200,000 tested, 0.35% active; AID 920, 2007; inhibition, % at 5.5 µM; NIH 3T3 STAT1-luciferase reporter, IFN-gamma, luminescence;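 active means inhibition above a set limit, the mean inhibition across all tested compounds plus 3 SD, cut at about 34% in these data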;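 further: 0% = IFN-gamma with DMSO and 100% = IFN-gamma with 300 µM nifuroxazide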
Lipid droplet = inhibitors of hepatocyte lipid droplet formation, primary screen, imaging, high-throughput imaging, BODIPY stain. AML12 mouse hepatocytes, oleate lipid droplets. inhibition, % at 6.5 µM. 240,000 tested, 0.4% active. AID 1656, 2009;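 active means lipid droplet intensity inhibited by at least 50%, with more than 500 cells counted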
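Test system: AML12 hepatocytes (mouse); reagent: oleate loading, 100 µM; dosing: one dose, 6.5 µM compound; incubation: overnight exposure; signal: fluorescence imaging, 20x objective, two fields per well; read-out basis: % inhibition of corrected integrated BODIPY droplet signal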
Platelet DG rel = inhibitors of platelet dense granule secretion, primary screen, cell-based, MLPCN, human platelets; human platelet-rich plasma, SFLLRN dense granule ATP release, luminescence; inhibition, %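 (compounds screened at 7.5 µM in platelet-rich plasma)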; 300,000 tested, 0.22% active;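 active means mean replicate score, as percent of positive control, at or above 50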
TAG inh = inhibitors of triacylglycerol accumulation, primary screen, cell-based, uHTS, fluorescence, H9c2. H9c2 cells, Nile Red lipid (TAG) fluorescence; cells loaded with 200 µM oleic acid. inhibition, % at 12.5 µM. 230,000 tested, 0.66% active. AID 651582, 2012;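 active means pattern-corrected inhibition of lipid staining of at least 50% with the nuclear-stain viability signal not falling by more than 50%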;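 further: 0% = DMSO wells and 100% = triacsin C control wells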
STAT3 blocker = IL-6 driven STAT3 reporter inhibitors, primary screen, U3A cells, luciferase, luminescence, MLSCN library; inhibition, % at 5.5 µM; AID 862, 2007; 190,000 tested, 0.89% active; IL-6 STAT3-luciferase reporter; host cell line lacks STAT1;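 active means inhibition above the mean inhibition across all screened compounds plus 3 SD, cut at about 44% in these data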;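 further: 0% = DMSO only wells and 100% = 100 µM nifuroxazide control wells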
H9c2 TAG conf = triacylglycerol accumulation inhibitors, retest, confirmation, cell-based, single concentration, Nile Red fluorescence, H9c2 | 990 tested, 71% active | shares compounds with TAG inh | H9c2 lipid accumulation; cells loaded with 200 µM oleic acid | inhibition, % at 12.5 µM;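 active means mean inhibition across replicates of 40% or more; inactive means mean inhibition below 40%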;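 further: plate controls were DMSO only wells for no effect and Triacsin C treated wells for full effect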
* marks the source's active call; other numbers are inactive results; . = not tested or not shown. Rows were chosen to be rich in hits. Some 1.5% of all compounds tested hit in one or more screens of this group.

SMILES	PPC-1+TRAIL kill	STAT1 inh	Lipid droplet	Platelet DG rel	TAG inh	STAT3 blocker	H9c2 TAG conf
NC(N)=Nc1ccc(C=C2C=Cc3ccccc32)cc1	.	.	.	.	60.2*	.	61.0*
CCOc1cc(CNC(C)(C)C)ccc1OCC(=O)Nc1cccc(C(F)(F)F)c1	6.6	6.3	14.4	-2.2	52.1*	10.0	63.3*
C[C@@H]1CN([C@@H](C)CO)S(=O)(=O)c2ccc(C#CC(C)(C)O)cc2O[C@H]1CN(C)C(=O)C1CCCCC1	.	.	.	.	8.8	.	.
COc1ccc(CC(N)c2csc(NC(=O)Nc3ccccc3C(C)C)n2)cc1 (stereo unspecified)	.	.	.	.	57.7*	.	41.9*
COc1ccc(NC(=O)c2cccc(OC(=S)N3CCOCC3)c2)cc1	-6.1	.	9.7	-0.8	30.4	.	.
CC(=O)NC(=S)Nc1ccc(-c2nc3ccc(C)cc3s2)cc1	0.0	-27.5	.	-2.3	.	0.8	.
CCN(Cc1ccccc1)C(=O)COC(=O)c1cc(S(=O)(=O)Nc2ccccc2OC)ccc1O	.	.	.	.	0.0	.	.
O=C(CSc1ncnc2sccc12)NCc1ccc2c(c1)OCO2	.	.	.	.	-7.7	.	.
O=C(O)CC1(CC(=O)Nc2cc(C(F)(F)F)cc(C(F)(F)F)c2)CCCCC1	5.9	.	4.8	14.7	93.8*	.	-9.7
CCc1nc2c(OCc3ccc(Cl)cc3)cccn2c1N(C=O)Cc1ccc(OC)cc1	.	.	.	.	-12.6	.	.
CCOC(=O)[C@H]1[C@H]2COc3ccc(Br)cc3[C@@H]2N2C(=O)c3cc(Br)ccc3NC(=O)[C@@]12C	.	.	.	.	62.7*	.	52.4*
OC[C@@H]1CN(Cc2ccccc2)C[C@H](n2cnc3c(Nc4ccccc4)ncnc32)O1	.	.	.	.	6.1	.	.
N/C(=N\OC(=O)c1ccc(=O)n(Cc2ccccc2)c1)c1ccccn1	5.1	-12.5	-19.8	0.6	-4.0	-3.5	.
COc1ccc2sc(-c3ccc(N(C)C)cc3)c(C#CCCO)c2c1	.	.	.	.	75.7*	.	86.8*
CC(Nc1ccc(Br)cc1)C(=O)NC(=O)NC1CCCCC1 (stereo unspecified)	.	.	.	.	1.0	.	.
OCCCn1c(C2CCCN2c2nc(-c3ccc(Cl)cc3)cs2)nc2cc(Cl)c(N3CCCCC3)cc21 (stereo unspecified)	.	.	.	-1.9	62.1*	.	56.0*
Cc1ccc(/C=N/NC(=O)Cc2c[nH]c3ccccc23)c(C)c1	15.5	0.9	.	-5.9	54.4*	-40.9	44.4*
COc1ccccc1NC(=O)Nc1nc(C(N)Cc2ccc(C(F)(F)F)cc2)cs1 (stereo unspecified)	.	.	.	.	79.1*	.	68.7*
COc1cccc(-c2cn3nc4c(nc3n2)CCCC4)c1	3.3	-65.9	.	30.5	.	15.7	.
COC(=O)[C@@]1(Cc2ccc(F)cc2)[C@H]2c3cc(C(=O)N4CCCC4)n(CCCNc4ncc(C(F)(F)F)cc4Cl)c3C[C@H]2CN1C(=O)c1ccccc1	.	.	13.1	-1.8	77.8*	.	98.4*
COc1ccc(CNC(=O)CCc2c[nH]c3ccccc23)cc1	.	.	-6.9	-17.6	.	.	.
OCc1ccccc1-c1nc(NCC2CC2)nc2ccsc12	.	.	.	.	11.9	.	.
COC(=O)[C@@]1(Cc2ccc(OC)cc2)[C@@H]2C(=CC(=O)[C@H]2CC(=O)C(=O)N2CCCC2)CN1C(=O)c1ccccc1	3.3	1.6	.	.	53.1*	-9.7	54.6*
O=C1NC(Cc2ccc(O)cc2)c2nc3ccc(Cl)cc3c(=O)n2-c2cc3ccccc3cc21 (stereo unspecified)	.	.	.	.	63.9*	.	60.1*
